The results in this text go back to article PMC10213863 (Cell Reports Medicine, 2023).

One data set deals with T1, TLR9 (Homo sapiens, UniProt Q9NR96).
T1 sequence (Q9NR96 26-1032): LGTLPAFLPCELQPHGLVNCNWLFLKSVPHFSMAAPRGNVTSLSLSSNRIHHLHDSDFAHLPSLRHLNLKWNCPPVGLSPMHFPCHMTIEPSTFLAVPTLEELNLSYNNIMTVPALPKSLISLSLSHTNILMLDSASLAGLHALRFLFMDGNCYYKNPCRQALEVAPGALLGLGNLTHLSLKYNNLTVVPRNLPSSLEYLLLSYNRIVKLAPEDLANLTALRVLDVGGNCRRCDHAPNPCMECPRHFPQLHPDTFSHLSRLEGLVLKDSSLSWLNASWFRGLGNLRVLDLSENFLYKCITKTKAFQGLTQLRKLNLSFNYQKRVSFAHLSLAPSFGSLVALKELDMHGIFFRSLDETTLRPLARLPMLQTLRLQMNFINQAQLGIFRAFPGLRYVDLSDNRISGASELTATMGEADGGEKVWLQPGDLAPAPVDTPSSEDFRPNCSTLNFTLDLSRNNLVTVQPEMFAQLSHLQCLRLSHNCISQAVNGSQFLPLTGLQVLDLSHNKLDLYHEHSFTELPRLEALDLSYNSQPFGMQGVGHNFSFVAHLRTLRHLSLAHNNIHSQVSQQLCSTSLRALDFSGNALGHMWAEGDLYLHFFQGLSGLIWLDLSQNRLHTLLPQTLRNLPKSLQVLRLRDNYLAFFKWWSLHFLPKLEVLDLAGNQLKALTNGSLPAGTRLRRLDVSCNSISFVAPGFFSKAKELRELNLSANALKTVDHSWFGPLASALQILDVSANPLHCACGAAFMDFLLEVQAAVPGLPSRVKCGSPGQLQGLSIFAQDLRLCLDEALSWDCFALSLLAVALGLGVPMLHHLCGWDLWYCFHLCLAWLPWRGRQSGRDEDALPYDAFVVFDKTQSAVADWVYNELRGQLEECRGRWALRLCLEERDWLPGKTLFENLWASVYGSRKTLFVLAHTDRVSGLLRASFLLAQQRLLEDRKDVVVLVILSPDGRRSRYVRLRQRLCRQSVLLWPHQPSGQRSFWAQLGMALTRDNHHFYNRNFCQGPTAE
Description: Ramos Blue reporter B cell line, ODN2006 stimulation. The note with it: Ramos cells. It counts as cell-based. An outline of the steps:
(§1)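 Ramos Blue B reporter cells were pre-treated 30 min at 37°C, 5% CO2 with increasing concentrations of test compound or 0.25% v/v DMSO. They were then stimulated with the respective agonist, and reporter activity was read.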

Data set [1] has as its system tumor necrosis factor (TNF) receptor. As to the kind of experiment: Ramos Blue reporter B cell line, TNF stimulation. It counts as cell-based, human. The note with it: Ramos cells; up to 10 μM; n = 4, data not shown. The method, boiled down:
as §1

The target of another data set is T2, TLR8 (Homo sapiens, UniProt Q9NR97).
T2 sequence (Q9NR97 27-1041): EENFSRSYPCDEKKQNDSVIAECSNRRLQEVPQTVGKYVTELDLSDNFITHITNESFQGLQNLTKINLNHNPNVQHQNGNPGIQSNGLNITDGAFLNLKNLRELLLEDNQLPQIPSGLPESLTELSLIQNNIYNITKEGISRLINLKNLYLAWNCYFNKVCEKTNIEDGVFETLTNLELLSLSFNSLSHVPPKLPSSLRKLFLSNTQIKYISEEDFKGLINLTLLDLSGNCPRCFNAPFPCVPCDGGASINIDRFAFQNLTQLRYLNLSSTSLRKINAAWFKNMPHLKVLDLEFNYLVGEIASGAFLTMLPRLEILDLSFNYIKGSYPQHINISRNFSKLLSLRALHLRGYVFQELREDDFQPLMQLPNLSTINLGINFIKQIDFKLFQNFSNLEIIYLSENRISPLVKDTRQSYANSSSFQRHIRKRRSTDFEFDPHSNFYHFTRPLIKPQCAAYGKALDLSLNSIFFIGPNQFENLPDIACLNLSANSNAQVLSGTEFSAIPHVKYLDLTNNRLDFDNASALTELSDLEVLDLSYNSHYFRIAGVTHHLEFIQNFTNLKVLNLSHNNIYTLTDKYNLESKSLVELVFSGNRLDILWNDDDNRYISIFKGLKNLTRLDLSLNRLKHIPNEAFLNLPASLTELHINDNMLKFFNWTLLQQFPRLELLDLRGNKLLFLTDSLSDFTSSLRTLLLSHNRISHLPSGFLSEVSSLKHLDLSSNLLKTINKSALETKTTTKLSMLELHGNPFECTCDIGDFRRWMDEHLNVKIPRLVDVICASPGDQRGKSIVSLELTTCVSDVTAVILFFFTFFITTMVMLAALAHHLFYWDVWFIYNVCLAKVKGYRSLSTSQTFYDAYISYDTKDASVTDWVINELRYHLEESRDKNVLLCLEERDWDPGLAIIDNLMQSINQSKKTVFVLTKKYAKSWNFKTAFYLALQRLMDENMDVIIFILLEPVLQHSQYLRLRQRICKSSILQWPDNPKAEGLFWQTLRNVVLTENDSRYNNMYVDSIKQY
As to the kind of experiment: HEK293-NFkB-luciferase reporter cells transfected with TLR8, R848 stimulation. It counts as cell-based. The method, boiled down:
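HEK293-NFkB-luciferase cells stably expressing HA-tagged human TLR7 or TLR8 were pre-treated 60 min at 37°C, 5% CO2 with increasing concentrations of test compound or 0.25% v/v DMSO. They were then stimulated 6 h with R848: 0.3 μM for TLR7, 4 μM for TLR8. Luciferase activity […] was read by Bright-Glo luminescence.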

Data set [2] has as its system human PBMCs, monocytes, neutrophils, human blood. As to the kind of experiment: Cell viability in profiling assays. The conditions noted are these: human primary cells; concentrations of up to 10 μM. It counts as cell-based. The method, boiled down: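 Toxicity counter-screens were run within each primary-cell assay across the test-compound dose range. PBMCs, isolated monocytes and neutrophils were read by CellTiter-Glo. Diluted whole blood was read by ATPlite luminescence.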

The next data set concerns the target murine TLR7 (Mus musculus, UniProt P58681). As to the kind of experiment: Murine whole blood assay, ssRNA-induced IFN-α and TNF. It is filed as cell-based. An outline of the steps: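 Fresh human blood or 129/Sv mouse blood was taken into citrate and diluted 1:1 with RPMI1640. It was pre-incubated 30 min at 37°C, 5% CO2 with increasing concentrations of test compound or 0.25% v/v DMSO (final). Blood was then stimulated with TLR agonists at doses from earlier work, or with R848 (3 μM), and cytokines were quantified. Viability was checked by ATPlite luminescence.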

For the next data set, the target named is TLR7/8 (Homo sapiens, UniProt Q9NR97). As to the kind of experiment: Human neutrophil ROS production, R848 stimulation. It counts as cell-based.

The structures appear in SMILES notation.

murine TLR7, sequence (P58681 27-1050): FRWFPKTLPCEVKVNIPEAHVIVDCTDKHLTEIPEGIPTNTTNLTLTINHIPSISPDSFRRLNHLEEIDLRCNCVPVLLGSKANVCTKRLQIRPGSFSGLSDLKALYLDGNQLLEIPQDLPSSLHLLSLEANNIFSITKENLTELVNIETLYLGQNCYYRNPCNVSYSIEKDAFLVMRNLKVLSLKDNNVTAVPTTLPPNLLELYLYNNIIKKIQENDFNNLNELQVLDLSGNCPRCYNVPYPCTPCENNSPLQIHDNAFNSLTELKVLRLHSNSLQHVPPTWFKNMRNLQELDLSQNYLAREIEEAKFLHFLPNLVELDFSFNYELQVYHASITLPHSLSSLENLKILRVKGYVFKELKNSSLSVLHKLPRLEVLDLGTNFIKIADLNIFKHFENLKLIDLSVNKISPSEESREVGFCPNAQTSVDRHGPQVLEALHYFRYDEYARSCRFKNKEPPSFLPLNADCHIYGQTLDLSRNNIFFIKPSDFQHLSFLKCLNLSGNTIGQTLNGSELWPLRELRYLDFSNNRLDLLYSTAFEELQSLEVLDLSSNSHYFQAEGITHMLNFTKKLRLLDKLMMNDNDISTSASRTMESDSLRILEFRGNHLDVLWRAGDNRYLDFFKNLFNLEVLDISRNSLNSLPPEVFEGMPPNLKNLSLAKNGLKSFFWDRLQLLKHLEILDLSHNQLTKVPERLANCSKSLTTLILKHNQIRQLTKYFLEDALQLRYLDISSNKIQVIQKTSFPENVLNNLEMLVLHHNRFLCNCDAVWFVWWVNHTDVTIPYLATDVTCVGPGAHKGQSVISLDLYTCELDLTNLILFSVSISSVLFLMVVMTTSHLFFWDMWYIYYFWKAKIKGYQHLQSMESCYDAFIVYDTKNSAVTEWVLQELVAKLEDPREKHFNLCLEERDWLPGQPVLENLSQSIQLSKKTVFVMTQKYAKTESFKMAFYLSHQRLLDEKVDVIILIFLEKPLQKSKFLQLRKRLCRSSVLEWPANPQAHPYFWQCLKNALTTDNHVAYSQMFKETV

For `Cc1cc(N2CCc3c(c(C)nn3CC34CCC(NC(=O)[C@@H]5COCCN5)(CC3)CC4)C2)c2cnn(C)c2n1` [MHV370, (S)-N-(4-((5-(1,6-dimethyl-1H-pyrazolo[3,4-b]pyridin-4-yl)-3-methyl-4,5,6,7-tetrahydro-1H-pyrazolo[4,3-c]pyridin-1-yl)methyl)bicyclo[2.2.2]octan-1-yl)morpholine-3-carboxamide], at TLR9, the “inhibitory activity against endosomal TLR9” value is “no or very limited inhibitory activity”. Also, the “interference with TNF receptor-driven activity” value in data set [1] is “did not interfere”. For the same compound, the 50% inhibitory concentration (IC50) at TLR8 came out at 4.5 ± 1.1 nM; against murine TLR7 (IC50, TLR7 (ssRNA-IFN-α), mouse blood, mean ± SEM (n)), 58 ± 10 nM; against TLR7/8, 3.8 ± 0.8 nM. The cell toxicity result in data set [2] was “did not lead to cell toxicity”. The “potency on mouse whole blood relative to human whole blood (fold lower)” value on murine TLR7 (mouse vs human whole blood) is “about 10 fold”.
